Activity calls are given as the source filed them. No cut-off for these calls is given here.
Legend:
HUVEC [1] = assay: Antiinflammatory activity in HUVEC assessed as inhibition of TNF-alpha-induced VCAM1 expression incubated for 1 hr prior to TNF-alpha challenge measured after overnight incubation by enzyme immunoassay method; assay type: functional, Homo sapiens
Summary of the method: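 Confluent HUVECs in 96-well plates were pre-treated 1 h with compound (25 µM), then stimulated with TNF-α 10 ng/mL overnight. Cell-surface VCAM-1 was measured by cell-surface enzyme immunoassay. Three independent experiments, each with n = 8 replicates.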

HUVEC [2] = assay: Cytotoxicity against HUVEC assessed as cell viability up to 50 uM after 24 to 72 hrs by WST-1 assay; assay type: cell-based; details: human
Summary of the method: (§1)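 HUVECs were exposed to compound (10, 25, 50 µM; 0.1% DMSO vehicle) for 24 h or 72 h. WST-1 premix was added for a further 2 h, and formazan absorbance was read at 450 nm as a measure of mitochondrial dehydrogenase activity. Three independent experiments, each with n = 6 replicates.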

HUVEC [3] = assay: Effect on PMA-induced COX-2 protein expression in HUVEC at 1 to 25 uM incubated for 1 hr prior to PMA challenge measured after overnight incubation by EIA assay relative to control; assay type: ADME, cell-based; details: human
Summary of the method: (§2)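 Cells were pre-treated 1 h with compound, then stimulated overnight with PMA 10 nM, TNF-α 10 ng/mL (HUVECs) or PDGF-BB 20 ng/mL (HAoSMCs). Monolayers were fixed and permeabilized in cold acetone on ice for 2 min. They were probed with goat anti-COX-2 and then HRP anti-goat IgG, developed with TMB for 30 min, stopped with 0.18 M H2SO4, and read at 450 nm. Three experiments, n = 6 each.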

Homo sapiens [4] = species: Homo sapiens; assay: Cytotoxicity against HAoSMC assessed as inhibition of PDGF-BB-induced cell growth incubated for 1 hr prior to PDGF-BB challenge measured after 48 hrs by BrdU incorporation assay; assay type: functional
Summary of the method: (§3)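 Cells at about 70% confluence were serum-starved overnight, pre-treated 1 h with compound (1–25 µM), then grown with or without PDGF-BB (HAoSMCs) or ECGF (HUVECs), each at 20 ng/mL, for 48 h. Cells were BrdU-labelled, fixed and immunostained, and absorbance was read at 450 nm. Three experiments, n = 8 each.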

HUVEC [5] = assay: Antiinflammatory activity in HUVEC assessed as reduction in TNF-alpha-induced VCAM1 mRNA expression at 10 to 25 uM incubated for 1 hr prior to TNF-alpha challenge measured after 4 hrs by RT-PCR analysis relative to control; assay type: functional, cell-based; details: Homo sapiens
Summary of the method: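 HUVECs were pre-treated 1 h with compound, then exposed to TNF-α 10 ng/mL for 4 h. Total RNA was extracted and VCAM-1 with GAPDH amplified by RT-PCR (VCAM-1 30 cycles, 55 °C annealing). Bands were quantified by densitometry and normalized to GAPDH. Mean ± SEM of three determinations.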

HUVEC [6] = assay: Cytotoxicity against HUVEC at 1 to 25 uM after 48 hrs by BrdU incorporation assay relative to untreated control; details: human
Homo sapiens [7] = species: Homo sapiens; assay: Inhibition of PDGF-BB-induced COX-2 mRNA expression in HAoSMC at 1 to 25 uM incubated for 1 hr prior to PDGF-BB challenge measured after overnight incubation by RT-PCR analysis relative to control; assay type: functional
Summary of the method: (§4)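 Confluent cells (HAoSMCs at passages 20–30, HUVECs up to fifth passage) were pre-treated 1 h with compound (1, 10, 25 µM) or 0.1% DMSO, then stimulated with PMA 10 nM, PDGF-BB 20 ng/mL or TNF-α 10 ng/mL overnight. Total RNA was extracted and RT-PCR run with GAPDH co-amplified. Bands were quantified by densitometry and normalized to GAPDH. Three determinations.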

HUVEC [8] = assay: Cytotoxicity against HUVEC assessed as cell viability at 10 to 50 uM after 24 to 72 hrs by WST-1 assay relative to untreated control; assay type: cell-based; details: human; summary of the method: as §1
[9] = target: Matrix metalloproteinase-9 (Homo sapiens) (UniProt P14780); assay: Inhibition of PMA-induced MMP9 activity in HAoSMC at 25 uM after 24 hrs by gelatin zymography relative to control
Sequence of Matrix metalloproteinase-9 (Homo sapiens) (P14780 whole entry): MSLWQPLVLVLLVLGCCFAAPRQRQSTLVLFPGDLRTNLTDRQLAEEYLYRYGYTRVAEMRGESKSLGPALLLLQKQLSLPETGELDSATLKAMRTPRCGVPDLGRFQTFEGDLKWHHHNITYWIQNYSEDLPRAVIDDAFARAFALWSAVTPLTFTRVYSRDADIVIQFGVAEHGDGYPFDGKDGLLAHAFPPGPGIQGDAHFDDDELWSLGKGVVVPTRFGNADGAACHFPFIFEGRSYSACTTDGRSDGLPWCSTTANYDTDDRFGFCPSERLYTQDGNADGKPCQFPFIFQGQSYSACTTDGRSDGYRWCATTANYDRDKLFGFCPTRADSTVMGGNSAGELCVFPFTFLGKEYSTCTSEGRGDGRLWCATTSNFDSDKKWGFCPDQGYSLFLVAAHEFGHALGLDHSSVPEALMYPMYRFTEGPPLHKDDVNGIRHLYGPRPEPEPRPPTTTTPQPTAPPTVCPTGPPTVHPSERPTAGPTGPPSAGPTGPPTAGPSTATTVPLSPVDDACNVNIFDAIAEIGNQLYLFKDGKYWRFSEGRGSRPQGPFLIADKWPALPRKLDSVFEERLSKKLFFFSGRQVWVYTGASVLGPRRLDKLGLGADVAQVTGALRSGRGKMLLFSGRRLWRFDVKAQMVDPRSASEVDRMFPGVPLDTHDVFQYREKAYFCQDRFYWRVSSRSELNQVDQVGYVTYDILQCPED
Summary of the method: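 HAoSMCs were treated with PMA 10 nM in serum-free medium, with or without compound (10, 25 µM), for 24 h. Conditioned medium ([…]) was run on 11% SDS-PAGE containing 0.1% gelatin at 125 V and 4 °C. Gels were washed in Triton X-100, incubated 24 h at 37 °C in Tris pH 7.5/CaCl2 buffer, and Coomassie-stained. Lysis bands were quantified by densitometry.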

HUVEC [10] = assay: Effect on TNF-alpha-induced COX-2 protein expression in HUVEC at 1 to 25 uM incubated for 1 hr prior to TNF-alpha challenge measured after overnight incubation by EIA assay relative to control; assay type: ADME, cell-based; details: human; summary of the method: as §2
HUVEC [11] = assay: Effect on PMA-induced COX-2 mRNA expression in HUVEC at 1 to 25 uM incubated for 1 hr prior to PMA challenge measured after overnight incubation by RT-PCR analysis relative to control; assay type: ADME, cell-based; details: human; summary of the method: as §4
[12] = target: T1, Prostaglandin G/H synthase 2 (Homo sapiens) (UniProt P35354); assay: Inhibition of COX2 in HUVEC assessed as TNF-alpha-induced PGI2 production at 1 to 25 uM incubated for 1 hr prior to TNF-alpha challenge measured after overnight incubation by competitive enzyme immunoassay
T1 sequence (whole entry): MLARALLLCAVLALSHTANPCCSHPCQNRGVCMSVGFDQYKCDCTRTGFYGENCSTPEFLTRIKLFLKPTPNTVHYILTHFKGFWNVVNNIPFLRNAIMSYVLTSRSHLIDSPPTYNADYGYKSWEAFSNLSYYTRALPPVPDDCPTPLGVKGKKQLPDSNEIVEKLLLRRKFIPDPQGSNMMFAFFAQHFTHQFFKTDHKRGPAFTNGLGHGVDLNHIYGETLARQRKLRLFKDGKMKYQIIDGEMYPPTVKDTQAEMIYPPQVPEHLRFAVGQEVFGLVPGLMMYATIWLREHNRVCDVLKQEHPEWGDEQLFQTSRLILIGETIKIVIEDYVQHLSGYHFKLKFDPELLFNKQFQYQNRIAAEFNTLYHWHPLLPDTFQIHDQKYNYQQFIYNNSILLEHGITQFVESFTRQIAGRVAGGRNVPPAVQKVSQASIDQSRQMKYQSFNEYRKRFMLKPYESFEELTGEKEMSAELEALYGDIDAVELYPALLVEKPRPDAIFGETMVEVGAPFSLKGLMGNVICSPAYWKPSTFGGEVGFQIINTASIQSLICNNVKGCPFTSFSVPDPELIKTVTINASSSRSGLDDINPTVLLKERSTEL
Summary of the method: (§5)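 Cells were pre-treated 1 h with compound (1–25 µM), then stimulated overnight with PMA 10 nM (HAoSMCs) or TNF-α 10 ng/mL (HUVECs). Conditioned medium was centrifuged, and PGE2 and PGI2 (as 6-keto-PGF1α) were measured by competitive EIA in pg/mL. Three independent experiments in duplicate.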

Homo sapiens [13] = species: Homo sapiens; assay: Antiinflammatory activity in HAoSMC assessed as inhibition of PMA-induced MMP-9 mRNA expression at 10 to 25 uM incubated for 1 hr prior to PMA challenge measured after overnight incubation by RT-PCR analysis; assay type: functional; summary of the method: as §4
HUVEC [14] = assay: Cytotoxicity against HUVEC assessed as inhibition of ECGF-induced cell growth at 1 to 25 uM incubated for 1 hr prior to ECGF challenge measured after 48 hrs by BrdU incorporation assay relative to control; assay type: cell-based; details: human; summary of the method: as §3
[15] = target: T1, Prostaglandin G/H synthase 2 (Homo sapiens); assay: Inhibition of COX2 in HUVEC assessed as TNF-alpha-induced PGE2 production at 1 to 25 uM incubated for 1 hr prior to TNF-alpha challenge measured after overnight incubation by competitive enzyme immunoassay; summary of the method: as §5
HUVEC [16] = assay: Effect on TNF-alpha-induced COX-2 mRNA expression in HUVEC at 1 to 25 uM incubated for 1 hr prior to TNF-alpha challenge measured after overnight incubation by RT-PCR analysis relative to control; assay type: ADME, cell-based; details: human; summary of the method: as §4
[17] = target: T1, Prostaglandin G/H synthase 2 (Homo sapiens); assay: Inhibition of COX2 in HAoSMC assessed as PMA-induced PGE2 production at 1 to 25 uM incubated for 1 hr prior to PMA challenge measured after overnight incubation by competitive enzyme immunoassay; summary of the method: as §5
HUVEC [18] = assay: Cytotoxicity against HUVEC assessed as cell detachment at 10 to 50 uM after 72 hrs by phase-contrast microscopy; assay type: cell-based; details: human
Summary of the method: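 After 72 h of treatment with compound at concentrations up to 50 µM, HUVEC morphology was examined by phase-contrast microscopy.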

Homo sapiens [19] = species: Homo sapiens; assay: Inhibition of PMA-induced COX-2 mRNA expression in HAoSMC at 1 to 25 uM incubated for 1 hr prior to PMA challenge measured after overnight incubation by RT-PCR analysis relative to control; assay type: functional; summary of the method: as §4
Homo sapiens [20] = species: Homo sapiens; assay: Inhibition of PDGF-BB-induced COX-2 protein expression in HAoSMC incubated for 1 hr prior to PDGF-BB challenge measured after overnight incubation by EIA assay relative to control; assay type: functional; summary of the method: as §2
Homo sapiens [21] = species: Homo sapiens; assay: Inhibition of PMA-induced COX-2 protein expression in HAoSMC at 1 to 25 uM incubated for 1 hr prior to PMA challenge measured after overnight incubation by EIA assay relative to control; assay type: functional; summary of the method: as §2
HUVEC [22] = assay: Cytotoxicity against HUVEC assessed as cell viability at 10 uM after 24 to 72 hrs by WST-1 assay relative to untreated control; assay type: cell-based; details: human
Summary of the method: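 HUVECs (used up to fifth passage from primary culture) in 96-well plates exposed to compound for 24 h or 72 h, DMSO final ≤0.1% as vehicle; WST-1 premix added for further 2 h, absorbance at 450 nm; viability relative to untreated cells. Morphology also checked by phase-contrast microscopy. Mean of three independent experiments, each n = 6 replicates.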

Row | SMILES | inhibition (INH) (HUVEC [1]) [%] | Activity (HUVEC [2]) | Activity (HUVEC [8]) | Activity (HUVEC [18]) | other results
1 | COc1ccc(-c2nc3ccccn3c(=O)c2-c2ccc(OC)c(OC)c2)cc1 | 15 | Non-toxic |  |  | 
2 | COc1ccc(-c2nc3ccccn3c(=O)c2-c2ccccc2)cc1 | 8.9 | Non-toxic |  |  | 
3 | O=c1c(-c2ccccc2)c(-c2ccccc2)nc2ccccn12 | 8.5 | Non-toxic |  |  | 
4 | COc1ccc(-c2c(-c3ccccc3)nc3ccccn3c2=O)cc1OC | 12 | Non-toxic |  |  | 
5 | COc1ccc(-c2c(-c3ccc(OC)c(OC)c3)nc3ccccn3c2=O)cc1 | 10.3 | Non-toxic |  |  | 
6 | COc1ccc(-c2nc3ccccn3c(=O)c2-c2ccccc2)cc1OC | 37 | Non-toxic | Non-toxic | Non-toxic | Activity (HUVEC [3]): Non-toxic; inhibition (Homo sapiens [4]): Dose-dependent effect; inhibition (HUVEC [5]): Active; inhibition (HUVEC [1]; Homo sapiens): Dose-dependent effect; Activity (HUVEC [6]): Non-toxic; inhibition (Homo sapiens [7]): Active; inhibition [9]: Active; Activity (HUVEC [10]): Non-toxic; Activity (HUVEC [11]): Non-toxic; inhibition [12]: inactive; inhibition (Homo sapiens [13]): Active; Activity (HUVEC [14]): Non-toxic; inhibition [15]: inactive; Activity (HUVEC [16]): Non-toxic; inhibition [17]: Active; inhibition (Homo sapiens [19]): Active; inhibition (Homo sapiens [20]): Dose-dependent effect; inhibition (Homo sapiens [21]): Active
7 | COc1ccc(-c2c(-c3ccccc3)nc3ccccn3c2=O)cc1 | 12 | Non-toxic |  |  | 
8 | O=c1cc(-c2ccc(O)cc2)oc2cc(O)cc(O)c12 [APIGENIN] |  |  | Toxic | Toxic | Activity (HUVEC [22]): Toxic
9 | COc1ccc(-c2nc3ccccn3c(=O)c2-c2ccc(OC)cc2)cc1 | 9.6 | Non-toxic |  |  | 
10 | O=c1c(O)c(-c2ccc(O)c(O)c2)oc2cc(O)cc(O)c12 [QUERCETIN] |  |  | Toxic | Toxic | Activity (HUVEC [22]): Toxic
